T cruzi HTS – blocks T. cruzi growth inside host cells; 4.9% of 22,000 active; intracellular Trypanosoma cruzi in host cells, plate reader; AID 651903; activity score (inhibition), % at 5.01 µM; in the data active = activity score above about 55%; inconclusive = no clear call, values can overlap the other calls;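 note: parasites and compound incubated about four days before reading; 0% = median of neutral control wells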
A1 apoptosis 2 – A1 inhibition read as caspase activation | caspase activation, % (concentration not given with the values) | MEF A1-2A-BIM cells, caspase-Glo luminescence, 3 h; percent of clofoctol response, DMSO zero | 24,000 tested, under 10 active; in the data active = caspase activation above about 5.9%; inconclusive = no clear call, values can overlap the other calls; inactive = below about 2.2%
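System: mouse embryonic fibroblasts co-expressing A1 and BIM (A1-2A-BIM), primed for A1 dependence; amount: 2500 cells/well; doses: 50 nL pinned compound; schedule: cells settled overnight, compound exposure 3 h at 37 °C, 5% CO2; detection: Caspase-Glo 3/7 luminescence, 1 h at room temperature; read-out: Caspase-3/7 activation, seen as rise in luminescence signal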
INS-1E rescue – rescue of cytokine-induced death in INS-1E beta cells. 0.1% of 20,000 active. INS-1E cytokine-induced death, ATP luminescence, 48 h; normalised: neutral wells 0, positive control 100. protection from cytokine-induced ATP loss, % at 10 µM;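 active = mean replicate protection from cytokine-induced ATP loss at least 50% and at least 75% of replicates each reaching 50%; inconclusive = meets only one of the two criteria, mean or replicate share; inactive = fails both the mean and replicate share criteria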
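Material: INS-1E rat cells; Quantity: 8000 cells/well; Buffer or medium: phenol-red-free RPMI with 5% fetal bovine serum; Probe or stimulus: cytokine cocktail of IFN-γ, TNF-α and IL-1β; Compound dosing: single test concentration per compound, delivered by pin transfer; Incubation: 48 h co-treatment, 10 min post-lysis read; Signal: CellTiter-Glo luminescence.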
The depositor's hits bear a star; ? = inconclusive; . = not tested or not shown. This excerpt belongs to a sample that is enriched for hits.

SMILES | T cruzi HTS | A1 apoptosis 2 | INS-1E rescue
C[C@@H]1CN([C@H](C)CO)C(=O)CCCn2nncc2CO[C@@H]1CN(C)Cc1ccncc1 | -2 | 0 | .
C[C@H](CO)N1C[C@H](C)[C@@H](CN(C)S(=O)(=O)c2ccccc2)OCCCC[C@H](C)Oc2ccc(NC(=O)Nc3ccc(F)cc3)cc2C1=O | . | 1 | .
O=C(CCCCCC(=O)N/N=C/c1ccc(-n2ccnc2)cc1)NO | -4 | . | 22
COc1ccc(S(=O)(=O)Nc2ccc3c(c2)C(=O)N([C@@H](C)CO)C[C@H](C)[C@@H](CN(C)C(=O)Nc2ccc(C(F)(F)F)cc2)OCCCC[C@@H](C)O3)cc1 | . | -1 | .
CCn1c2ccccc2c2cc(/C=N/NC(=O)c3ccccn3)ccc21 | 30 | -1 | -5
C[C@@H]1CN([C@H](C)CO)C(=O)Cc2cc(NC(=O)C3CCCCC3)ccc2O[C@H]1CN(C)Cc1ccc(-c2ccccc2)cc1 | 57* | 0 | -27
C[C@@H]1CN([C@H](C)CO)C(=O)Cc2cc(NS(=O)(=O)c3ccc(Cl)cc3)ccc2O[C@H]1CN(C)Cc1ccc(Cl)c(Cl)c1 | 65* | . | 5
C[C@H](CO)N1C[C@H](C)[C@H](CN(C)S(=O)(=O)c2ccc(Cl)cc2)Oc2c(NC(=O)Nc3ccccc3)cccc2C1=O | -73 | . | -6
Cc1ccc(/C=N/NC(=O)CCCCC(=O)NO)o1 | 7 | 1 | 3
C[C@H]1CN([C@@H](C)CO)C(=O)Cc2cc(NC(=O)Nc3ccc4c(c3)OCO4)ccc2O[C@H]1CN(C)Cc1ccccc1 | 5 | . | -6
Cc1ccc(S(=O)(=O)Nc2ccc3c(c2)CC(=O)N([C@H](C)CO)C[C@H](C)[C@@H](CN(C)Cc2ccc(-c4ccccc4)cc2)O3)cc1 | . | -1 | .
C[C@H]1CN([C@@H](C)CO)C(=O)c2cc(NS(=O)(=O)c3ccc(Cl)cc3)ccc2O[C@H]1CN(C)Cc1ccc(C(F)(F)F)cc1 | . | -1 | .
Cc1ccsc1/C=N/NC(=O)c1cccc(C(=O)NO)c1 | -16 | -3 | 1
COc1ccc(S(=O)(=O)Nc2ccc3c(c2)C(=O)N([C@H](C)CO)C[C@H](C)[C@H](CN(C)Cc2ccc(Cl)c(Cl)c2)OCCCC[C@@H](C)O3)cc1 | 57* | . | -8
O=C(CCCCC(=O)N/N=C/c1ccc(CO)o1)NO | -7 | 0 | 0
C[C@@H]1CN([C@@H](C)CO)C(=O)Cc2cc(NS(=O)(=O)c3ccc(Cl)cc3)ccc2O[C@@H]1CN(C)Cc1ccc(C(F)(F)F)cc1 | 58* | 0 | -20
O=C(O)CCCCCCC(=O)N/N=C/c1cc(Br)cc(Br)c1O | -9 | 1 | 29
C[C@H]1CN([C@@H](C)CO)C(=O)c2cccc(NC(=O)c3ccc(-c4nccs4)cc3)c2O[C@H]1CN(C)C(=O)Nc1ccc(C(F)(F)F)cc1 | 24 | . | -11
C[C@@H]1CN([C@@H](C)CO)C(=O)c2cccc(NC(=O)c3nc4ccccc4s3)c2O[C@H]1CN(C)CC1CC1 | -20 | 0 | -20
C[C@@H]1CN([C@@H](C)CO)C(=O)Cc2cc(NC(=O)Nc3ccc(C(F)(F)F)cc3)ccc2O[C@@H]1CN(C)Cc1ccc(-c2ccccc2)cc1 | 67* | 1 | -2
C[C@@H]1CN([C@H](C)CO)C(=O)c2cccc(NC(=O)NC3CCCCC3)c2O[C@H]1CN(C)Cc1ccc(Oc2ccccc2)cc1 | 61* | . | -38
C[C@@H]1CN([C@H](C)CO)C(=O)c2cccc(NC(=O)Nc3ccc(C(F)(F)F)cc3)c2O[C@@H]1CN(C)Cc1ccc(Oc2ccccc2)cc1 | 79* | . | -54
COCCOC(=O)N1C(=O)[C@@]2(c3cc(C#CC4(O)CCCCCC4)ccc31)[C@H](C(N)=O)[C@H]1C(=O)O[C@H](c3ccccc3)[C@H](c3ccccc3)N1[C@@H]2c1ccc(OCCO)cc1 | . | -1 | .
C[C@@H]1CCCCO[C@@H](CN(C)C(=O)NC2CCCCC2)[C@@H](C)CN([C@H](C)CO)C(=O)c2cc(NC(=O)Nc3ccc(C(F)(F)F)cc3)ccc2O1 | 72* | 1 | -1
Cc1ccc(S(=O)(=O)N(C)C[C@@H]2Oc3ccc(NC(=O)Nc4ccc(C(F)(F)F)cc4)cc3CC(=O)N([C@@H](C)CO)C[C@@H]2C)cc1 | ? | . | -57
C[C@@H]1CN([C@@H](C)CO)C(=O)Cc2cc(NS(=O)(=O)c3ccccc3)ccc2O[C@@H]1CN(C)Cc1ccc(-c2ccccc2)cc1 | 58* | . | -27
C[C@H]1CN([C@@H](C)CO)C(=O)c2cccc(NC(=O)Nc3ccc(C(F)(F)F)cc3)c2O[C@H]1CN(C)S(=O)(=O)c1cccs1 | 25 | -1 | -21
C[C@H](CO)N1C[C@H](C)[C@@H](CN(C)Cc2ccncc2)Oc2ccc(NS(=O)(=O)c3cccs3)cc2C1=O | 3 | 0 | 0
O=C(O)CCCCCC(=O)N/N=C/c1cc(F)ccc1O | -12 | 0 | 4
